Reference: ChEMBL document CHEMBL5223168, “Using Imidazo[2,1-b][1,3,4]thiadiazol Skeleton to Design and Synthesize Novel MNK Inhibitors” (ACS Med Chem Lett, 2023)
The source made the active and inactive calls. No cut-off for these calls is given here.

Tests used:
[1] = target: T1, MAP kinase-interacting serine/threonine-protein kinase 1 (Homo sapiens, UniProt Q9BUB5); assay: Inhibition of MNK1 (unknown origin) incubated for 60 mins using CREB as substrate in presence of ATP by LANCE Ultra kinase assay
Target sequence in this assay (Q9BUB5 whole entry): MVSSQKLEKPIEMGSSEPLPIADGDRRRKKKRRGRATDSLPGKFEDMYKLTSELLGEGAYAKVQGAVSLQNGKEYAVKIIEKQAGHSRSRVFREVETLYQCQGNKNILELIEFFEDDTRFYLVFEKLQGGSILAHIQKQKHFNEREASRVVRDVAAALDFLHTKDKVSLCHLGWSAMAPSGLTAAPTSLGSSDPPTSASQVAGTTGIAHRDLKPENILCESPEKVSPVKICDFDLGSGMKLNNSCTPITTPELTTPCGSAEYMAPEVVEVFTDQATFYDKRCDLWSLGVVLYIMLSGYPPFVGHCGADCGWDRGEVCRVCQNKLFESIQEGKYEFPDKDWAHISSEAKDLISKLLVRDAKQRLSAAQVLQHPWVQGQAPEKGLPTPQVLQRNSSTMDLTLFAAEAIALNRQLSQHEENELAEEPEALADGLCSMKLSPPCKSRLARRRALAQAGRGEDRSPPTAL

3T3-L1 = assay: Inhibition of MNK in mouse 3T3-L1 cells assessed as inhibition of eIF4E phosphorylation at 5 uM incubated for 2 hrs by Western blot analysis; format: cell-based
Summary of the method: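 Mouse 3T3-L1 cells exposed to compound at 5 μM for 2 h; lysates resolved by SDS-PAGE and immunoblotted for phospho-eIF4E. Reference MNK inhibitor run in parallel at 1 μM.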

mTORC2 (Homo sapiens) = mTORC2 (Homo sapiens) (UniProt P42345+Q6R327+Q9BVC4+Q9BPZ7); assay: Inhibition of mTORC2 in human LNCaP C4-2B cells assessed as inhibition of phosphorylation of AKT at Ser473 at 5 uM incubated for 2 hrs by Western blot analysis; format: cell-based
Summary of the method: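 C4-2B prostate cancer cells treated with inhibitor; lysates probed by Western blot for p-eIF4E, p-S6K (Thr389), p-rpS6 (Ser240/244) and p-AKT (Ser473).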

MEF = assay: Inhibition of MNK in MNK2 knockout mouse MEF cells assessed as inhibition of eIF4E phosphorylation at 3 uM incubated for 2 hrs by Western blot analysis; format: cell-based
Summary of the method: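 MEFs lacking MNK1 or MNK2 (wild-type for comparison) treated 2 h at indicated concentrations; lysates immunoblotted for p-eIF4E, which reflects the remaining MNK isoform; quantified from three independent experiments, SEM.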

[2] = target: T1, MAP kinase-interacting serine/threonine-protein kinase 1; assay: Inhibition of MNK1 (unknown origin) at 3 uM in presence of ATP by kinase assay
Summary of the method: (§1)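 Single-point kinase profiling: inhibitor tested at 3 μM against a panel of 60 kinases from different families, activity presented as heatmap.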
Target sequence in this assay (Q9BUB5 whole entry, looked up): as the sequence (Q9BUB5 whole entry) above

[3] = target: MAP kinase-interacting serine/threonine-protein kinase 2 (Homo sapiens, UniProt Q9HBH9); assay: Inhibition of MNK2 (unknown origin) at 3 uM in presence of ATP by kinase assay; summary of the method: as §1
Homo sapiens = organism: Homo sapiens; assay: Inhibition of QIK (unknown origin) at 3 uM in presence of ATP by kinase assay; summary of the method: as §1
[4] = target: Dual specificity protein kinase CLK1 (Homo sapiens) (UniProt P49759); assay: Inhibition of CLK1 (unknown origin) at 3 uM in presence of ATP by kinase assay
MDA-MB-231 = assay: Antiproliferative activity against human MDA-MB-231 cells assessed as reduction in cell viability at 5 uM incubated upto 6 days by trypan blue assay; format: functional, cell-based; details: time <= 6.0 day
Summary of the method: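 A549 or MDA-MB-231 cells cultured with 5 μM compound for up to 6 days; cell number counted over time; p-eIF4E followed by immunoblot up to 96 h.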

[5] = target: Eukaryotic translation initiation factor 4E (Homo sapiens) (UniProt P06730); assay: Inhibition of eIF4E phosphorylation in human A549 cells at 5 uM and measured upto 96 hrs by Western blot analysis; format: cell-based
Summary of the method: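 Cells maintained with compound at 5 μM for up to 6 days for cell counts; eIF4E phosphorylation followed by immunoblot for up to 96 h.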

A549 [6] = assay: Inhibition of colony formation in human A549 cells at 1 to 5 uM measured after 10 days by crystal violet staining based clonogenic assay; format: functional, cell-based; details: dose 1-5 µM, time 10.0 day
Summary of the method: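 Clonogenic assay over 10 days; cells treated with DMSO vehicle or compound at indicated concentrations, plates scanned and colonies quantified from three independent experiments.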

A549 [7] = assay: Induction of cell cycle arrest in human A549 cells assessed as accumulation of cells at G2/M phase at 5 uM incubated for 8 hrs by propidium iodide staining based flow cytometry (Rvb=6.5%); format: functional
A549 [8] = assay: Induction of cell cycle arrest in human A549 cells assessed as accumulation of cells at G2/M phase at 5 uM incubated for 16 hrs by propidium iodide staining based flow cytometry (Rvb=11.8%); format: functional
A549 [9] = assay: Induction of cell cycle arrest in human A549 cells assessed as accumulation of cells at G2/M phase at 5 uM incubated for 20 hrs by propidium iodide staining based flow cytometry (Rvb=15.5%); format: functional
A549 [10] = assay: Induction of cell cycle arrest in human A549 cells assessed as accumulation of cells at S phase at 5 uM incubated for 8 hrs by propidium iodide staining based flow cytometry (Rvb=1.7%); format: functional
[11] = Cmax in mouse at 25 mg/kg, iv and measured upto 24 hrs; format: ADME, organism-based; set-up: dose 25 mg/kg, time < 24 hrs, route iv; details: in vivo
[12] = AUC (0-t) in mouse at 25 mg/kg, iv and measured upto 24 hrs; format: ADME, organism-based; set-up: time < 24 hrs, dose 25 mg/kg, route iv; details: in vivo
[13] = Apparent volume of distribution in mouse at 50 mg/kg, po and measured upto 24 hrs; format: ADME, organism-based; details: in vivo
[14] = Half life in mouse at 50 mg/kg, po and measured upto 24 hrs; format: ADME, organism-based; details: in vivo
[15] = Clearance in mouse at 50 mg/kg, po and measured upto 24 hrs; format: ADME, organism-based; details: in vivo
A549 [16] = assay: Antitumor activity against human A549 cells xenografted in BALB/C nude mouse assessed as reduction in tumor volume at 75 to 150 mg/kg, po QD for 14 days; format: functional, organism-based; details: dose 75-150 mg/kg, time 14.0 day
Summary of the method: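 A549 xenografts in nude mice; compound given orally once daily at 75 or 150 mg/kg for 14 days, irinotecan reference at 3 mg/kg; tumor growth tracked as T/C ratio (relative tumor proliferation rate); body weight monitored.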

[17] = test system: MAP kinase-interacting kinase MNK1/2 (Homo sapiens); assay: Inhibition of MNK in human A549 cells assessed as reduction in TNF-alpha level at 1 to 10 uM incubated for 48 hrs by ELISA; details: dose 1-10 µM
[18] = test system: MAP kinase-interacting kinase MNK1/2 (Homo sapiens); assay: Inhibition of MNK in human A549 cells assessed as inhibition of eIF4E phosphorylation at 3 uM incubated for 2 hrs by Western blot analysis
[19] = test system: MAP kinase-interacting kinase MNK1/2 (Homo sapiens); assay: Inhibition of MNK in human U-937 cells assessed as inhibition of eIF4E phosphorylation at 10 uM incubated for 2 hrs by Western blot analysis
[20] = test system: MAP kinase-interacting kinase MNK1/2 (Homo sapiens); assay: Inhibition of MNK in human SKM-1 cells assessed as inhibition of eIF4E phosphorylation at 10 uM incubated for 2 hrs by Western blot analysis
[21] = test system: MAP kinase-interacting kinase MNK1/2 (Homo sapiens); assay: Inhibition of MNK in human NCI-H446 cells assessed as inhibition of eIF4E phosphorylation at 3 uM incubated for 2 hrs by Western blot analysis
[22] = test system: MAP kinase-interacting kinase MNK1/2 (Homo sapiens); assay: Inhibition of MNK in human MDA-MB-231 cells assessed as inhibition of eIF4E phosphorylation at 3 uM incubated for 2 hrs by Western blot analysis
MV4-11 = assay: Induction of cell cycle arrest in human MV4-11 cells assessed as decrease in cyclin B1 level at 3 uM incubated for 24 hrs by Western blot analysis

Eukaryotic translation initiation factor 4E (Homo sapiens), sequence (P06730 whole entry): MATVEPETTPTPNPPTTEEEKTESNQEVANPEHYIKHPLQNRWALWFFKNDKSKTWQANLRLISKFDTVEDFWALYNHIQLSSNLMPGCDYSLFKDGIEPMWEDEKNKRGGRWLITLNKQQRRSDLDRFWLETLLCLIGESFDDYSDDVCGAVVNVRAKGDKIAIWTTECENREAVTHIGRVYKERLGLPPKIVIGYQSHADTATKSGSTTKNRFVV
MAP kinase-interacting serine/threonine-protein kinase 2, sequence (Q9HBH9 whole entry, looked up): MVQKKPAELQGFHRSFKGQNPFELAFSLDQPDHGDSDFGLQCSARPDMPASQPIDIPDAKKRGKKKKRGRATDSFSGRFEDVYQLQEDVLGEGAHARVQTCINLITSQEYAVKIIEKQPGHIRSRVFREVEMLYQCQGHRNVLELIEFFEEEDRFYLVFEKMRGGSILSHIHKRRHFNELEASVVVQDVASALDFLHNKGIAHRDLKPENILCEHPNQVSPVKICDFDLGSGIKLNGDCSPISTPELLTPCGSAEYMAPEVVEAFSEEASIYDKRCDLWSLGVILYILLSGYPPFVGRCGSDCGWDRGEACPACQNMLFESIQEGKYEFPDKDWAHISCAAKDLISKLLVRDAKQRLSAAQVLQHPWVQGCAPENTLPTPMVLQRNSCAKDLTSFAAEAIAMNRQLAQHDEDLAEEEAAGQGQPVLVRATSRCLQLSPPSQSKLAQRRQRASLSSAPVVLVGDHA
Dual specificity protein kinase CLK1 (Homo sapiens), sequence (P49759 whole entry, looked up): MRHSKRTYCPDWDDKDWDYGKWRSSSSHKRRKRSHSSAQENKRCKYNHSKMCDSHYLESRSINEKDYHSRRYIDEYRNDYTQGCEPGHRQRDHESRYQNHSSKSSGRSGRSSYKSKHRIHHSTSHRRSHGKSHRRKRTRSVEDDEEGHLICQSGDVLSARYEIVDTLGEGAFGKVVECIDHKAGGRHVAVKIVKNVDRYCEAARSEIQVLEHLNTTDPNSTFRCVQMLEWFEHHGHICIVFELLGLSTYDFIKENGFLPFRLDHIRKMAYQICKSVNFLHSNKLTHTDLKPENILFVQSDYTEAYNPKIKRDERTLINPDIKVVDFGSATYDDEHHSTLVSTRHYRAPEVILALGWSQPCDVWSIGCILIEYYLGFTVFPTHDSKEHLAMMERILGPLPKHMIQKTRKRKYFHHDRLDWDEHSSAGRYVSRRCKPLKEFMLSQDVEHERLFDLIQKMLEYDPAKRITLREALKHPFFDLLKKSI

- IC50 [1]: 11.5 nM
- inhibition (mTORC2 (Homo sapiens)): inactive
- inhibition [2]: 100%
- inhibition [3]: 100%
- inhibition (Homo sapiens): Active
- inhibition [4]: Active
- inhibition [5]: Active
- Cmax [11]: 32100 ng/mL
- AUC(0-t) at 24 h [12]: 80900 ng·h/mL
- Vz [13]: 3.155 L/kg
- half-life [14]: 4.42 h
- CL/F [15]: 8.45 mL/min/kg
- inhibition [17]: Active
- inhibition [18]: Active
- inhibition [19]: Active
- inhibition [20]: Active
- inhibition [21]: Active
- inhibition [22]: Active
Structure (SMILES): CN1CCN(C(=O)c2ccc(-c3nn4c(-c5ccc(C#N)cc5)cnc4s3)cc2)CC1
- inhibition (3T3-L1): Active
- inhibition (MEF): 50%
- Activity (MDA-MB-231): Active
- inhibition (A549 [6]): Dose-Dependent Effect
- Activity (A549 [7]): 9%
- Activity (A549 [8]): 5.2%
- Activity (A549 [9]): 3.3%
- Activity (A549 [10]): 2.7%
- Activity (A549 [16]): Dose-Dependent Effect
- Activity (MV4-11): Active
